From ChEMBL document CHEMBL3272298, “Use of adenine nucleotide derivatives to assess the potential of exo-active-site-directed reagents as species- or isozyme-specific enzyme inactivators. 2. Isozyme-specific inactivation of a mammalian enzyme and its significance in the possible design of fetal isozyme targeted antineoplastic agents” (J Med Chem, 1978)
Activity calls are given as the source filed them. The calls are words filed in the database; no cut-off is given here.

Assays:
[1] = target: Pyruvate kinase PKLR (Rattus norvegicus) (UniProt P12928); assay: Inactivation of Sprague-Dawley rat pyruvate kinase L using PEP as substrate at 5 mM at pH 7 after 8 hrs by spectrophotometric analysis
Procedure, shortened: (§1)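 Electrofocused isozymes, at tenfold (M) or twofold (L, K) assay level, exposed at pH 7.0 and 22 °C to Mg salts of the analogues. Medium: triethanolamine buffer with MgCl2, KCl, NADH, fructose diphosphate and lactate dehydrogenase, no ADP or PEP. Exposure was 8 h at 5 mM, or up to 10 mM for the liver isozyme; M controls were followed to 24 h. Timed aliquots were assayed by the coupled LDH method at 340 nm with 0.373 mM ADP, against controls lacking analogue.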

[2] = target: Pyruvate kinase PKLR (Rattus norvegicus) (UniProt P12928); assay: Activity at Sprague-Dawley rat pyruvate kinase L assessed as initial enzyme reaction velocity at 0.21 mM by spectrophotometric analysis relative to ADP
Procedure, shortened: (§2)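 Isozymes K, L and M from male Sprague-Dawley rat kidney, liver and muscle, partially purified by electrofocusing and dialyzed. Assay in 0.05 M triethanolamine-HCl pH 7.0 with 5 mM MgCl2, 67 mM KCl, 0.56 mM phosphoenolpyruvate, 0.4 mM NADH, 10 μM fructose 1,6-diphosphate, 0.21 mM nucleotide and lactate dehydrogenase. After 5 min preincubation, the nucleotide starts the reaction. Initial rate at 340 nm, 22 °C, expressed relative to ADP (100).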

[3] = target: Pyruvate kinase PKLR (Rattus norvegicus) (UniProt P12928); assay: Inactivation of Sprague-Dawley rat pyruvate kinase L using PEP as substrate at 10 mM at pH 7 after 8 hrs by spectrophotometric analysis; procedure, shortened: as §1
[4] = organism: Rattus norvegicus; assay: Inactivation of Sprague-Dawley rat pyruvate kinase K using PEP as substrate at 5 mM at pH 7 after 8 hrs by spectrophotometric analysis; procedure, shortened: as §1
[5] = target: Pyruvate kinase PKM (Rattus norvegicus) (UniProt P11980); assay: Inactivation of Sprague-Dawley rat pyruvate kinase M using PEP as substrate at 5 mM at pH 7 after 8 hrs by spectrophotometric analysis; procedure, shortened: as §1
[6] = Retardation factor of the compound using 1-butanol-acetic acid-water as solvent system by paper chromatography; type: physicochemical; conditions: buffer
[7] = target: Pyruvate kinase PKM (Rattus norvegicus) (UniProt P11980); assay: Activity at Sprague-Dawley rat pyruvate kinase M assessed as initial enzyme reaction velocity at 0.21 mM by spectrophotometric analysis relative to ADP; procedure, shortened: as §2
[8] = target: Pyruvate kinase PKM (Rattus norvegicus) (UniProt P11980); assay: Inactivation of Sprague-Dawley rat pyruvate kinase M using PEP as substrate at 7 mM pretreated at 22 degC for 2 hrs with pyruvate kinase L measured for 3.5 hrs by spectrophotometric analysis
Procedure, shortened: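 Liver isozyme treated with the analogue (7 mM) for 2 h at 22 °C under the usual inactivation conditions, then an approximately equal activity of muscle isozyme added. Muscle activity followed for a further 3.5 h by the LDH-coupled 340 nm assay.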

[9] = target: Pyruvate kinase PKLR (Rattus norvegicus) (UniProt P12928); assay: Inactivation of Sprague-Dawley rat pyruvate kinase L using PEP as substrate at 7 mM pretreated with pyruvate kinase K by spectrophotometric analysis
[10] = target: Pyruvate kinase PKLR (Rattus norvegicus) (UniProt P12928); assay: Inactivation of Sprague-Dawley rat pyruvate kinase L using PEP as substrate at 5 mM at pH 7 after 8 hrs by spectrophotometric analysis in presence of 5 mM ADP
Procedure, shortened: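 Liver isozyme exposed to 5 mM Mg-analogue together with 5 mM ADP for 8 h at 22 °C, pH 7.0, in triethanolamine/MgCl2/KCl medium. Remaining activity was measured in timed aliquots by the LDH-coupled 340 nm assay with 0.373 mM ADP.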

[11] = target: T1, Pyruvate kinase PKLR (Rattus norvegicus, UniProt P12928); assay: Drug metabolism assessed as Sprague-Dawley rat pyruvate kinase L-mediated drug conversion; type: ADME
Procedure, shortened: (§3)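 Each isozyme preparation (K, L, M) incubated with the analogue under inactivation conditions: pH 7.0, 22 °C, triethanolamine buffer with MgCl2 and KCl. Conversion of the analogue to other compounds checked by paper electrophoresis at pH 3.5.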

[12] = target: T1, Pyruvate kinase PKLR; assay: Binding affinity to Sprague-Dawley rat pyruvate kinase L assessed as apprent enzyme-inhibitor dissociation constant using PEP as substrate by spectrophotometric analysis; conditions: read-out: Kd(app)
Procedure, shortened: (§4)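 Liver isozyme incubated at 22 °C with Mg salt of the analogue at 3.0–10.0 mM in triethanolamine buffer with MgCl2, KCl, NADH, fructose diphosphate and lactate dehydrogenase, without ADP or PEP. Aliquots taken over time and assayed at 340 nm with 0.373 mM ADP. Pseudo-first-order inactivation half-times were derived, with t1/2 extrapolated to infinite inhibitor level, and apparent K from the rate-saturation analysis.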

[13] = organism: Rattus norvegicus; assay: Activity at Sprague-Dawley rat pyruvate kinase K assessed as initial enzyme reaction velocity at 0.21 mM by spectrophotometric analysis relative to ADP; procedure, shortened: as §2
[14] = target: Pyruvate kinase PKLR (Rattus norvegicus) (UniProt P12928); assay: Half life for inactivation of Sprague-Dawley rat pyruvate kinase L using PEP as substrate by spectrophotometric analysis; procedure, shortened: as §4
[15] = target: Pyruvate kinase PKLR (Rattus norvegicus) (UniProt P12928); assay: Inactivation of Sprague-Dawley rat pyruvate kinase L using PEP as substrate at 7 mM pretreated with pyruvate kinase M measured for 4 hrs by spectrophotometric analysis
Procedure, shortened: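 Muscle isozyme first exposed to the analogue (7 mM) under the usual inactivation conditions at 22 °C, then liver isozyme added. Liver isozyme inactivation was followed over 4 h by the LDH-coupled 340 nm assay.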

[16] = Drug metabolism assessed as Sprague-Dawley rat pyruvate kinase K-mediated drug conversion; type: ADME; procedure, shortened: as §3
[17] = organism: Rattus norvegicus; assay: Inactivation of Sprague-Dawley rat pyruvate kinase K using PEP as substrate at 7 mM pretreated with pyruvate kinase L by spectrophotometric analysis
[18] = target: Pyruvate kinase PKM (Rattus norvegicus, UniProt P11980); assay: Drug metabolism assessed as Sprague-Dawley rat pyruvate kinase M-mediated drug conversion; type: ADME; procedure, shortened: as §3
Sequence of Pyruvate kinase PKM (P11980 whole entry): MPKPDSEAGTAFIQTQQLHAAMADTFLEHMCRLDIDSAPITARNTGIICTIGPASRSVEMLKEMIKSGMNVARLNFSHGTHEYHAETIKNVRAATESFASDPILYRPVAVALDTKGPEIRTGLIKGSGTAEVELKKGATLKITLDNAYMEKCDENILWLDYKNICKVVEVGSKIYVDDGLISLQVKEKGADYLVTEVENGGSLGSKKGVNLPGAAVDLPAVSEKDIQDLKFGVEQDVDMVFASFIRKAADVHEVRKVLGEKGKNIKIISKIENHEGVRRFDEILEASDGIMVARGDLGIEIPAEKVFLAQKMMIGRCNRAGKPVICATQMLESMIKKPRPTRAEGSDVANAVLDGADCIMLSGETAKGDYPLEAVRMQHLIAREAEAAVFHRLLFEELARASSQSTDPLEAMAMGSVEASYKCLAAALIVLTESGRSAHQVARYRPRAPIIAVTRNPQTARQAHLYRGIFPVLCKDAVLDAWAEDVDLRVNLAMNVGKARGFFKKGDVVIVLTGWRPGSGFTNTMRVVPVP

Sequence of Pyruvate kinase PKLR (Rattus norvegicus) (P12928 whole entry): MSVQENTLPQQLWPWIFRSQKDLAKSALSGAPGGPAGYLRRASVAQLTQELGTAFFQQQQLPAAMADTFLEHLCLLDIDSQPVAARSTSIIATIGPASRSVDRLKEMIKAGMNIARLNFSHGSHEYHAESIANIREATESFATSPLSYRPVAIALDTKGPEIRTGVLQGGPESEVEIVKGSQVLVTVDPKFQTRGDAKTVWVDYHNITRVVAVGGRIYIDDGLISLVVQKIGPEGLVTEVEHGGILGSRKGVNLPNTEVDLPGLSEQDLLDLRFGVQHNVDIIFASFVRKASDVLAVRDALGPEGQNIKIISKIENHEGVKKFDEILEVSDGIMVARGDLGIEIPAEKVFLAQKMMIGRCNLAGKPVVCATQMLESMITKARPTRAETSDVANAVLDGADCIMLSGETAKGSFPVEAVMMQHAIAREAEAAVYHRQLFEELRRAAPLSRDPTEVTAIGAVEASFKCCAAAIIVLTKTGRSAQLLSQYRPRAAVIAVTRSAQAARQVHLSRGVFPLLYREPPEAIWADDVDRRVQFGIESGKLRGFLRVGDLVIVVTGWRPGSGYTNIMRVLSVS
Sequence of Pyruvate kinase PKM (Rattus norvegicus) (P11980 whole entry): as the sequence (P11980 whole entry) above
T1 sequence (P12928 whole entry): as the sequence (P12928 whole entry) above

Row | inhibition [1] | Activity [2] [%] | inhibition [4] | inhibition [5] | Rf [6] | Activity [7] [%] | Structure (SMILES) | further results
1 | inactive | – | – | – | – | – | O=C(CI)NCCCCCCCCNc1ncnc2c1ncn2[C@@H]1O[C@H](COP(=O)(O)OP(=O)(O)OP(=O)(O)O)[C@@H](O)[C@H]1O | –
2 | inactive | 9 | – | – | – | – | CC(=O)NCCCCCCCCNc1ncnc2c1ncn2[C@@H]1O[C@H](COP(=O)(O)OP(=O)(O)O)[C@@H](O)[C@H]1O | –
3 | – | – | – | – | – | – | O=C(CI)NCCCCCCCCNc1ncnc2c1ncn2[C@@H]1O[C@H](COP(=O)(O)O)[C@@H](O)[C@H]1O | inhibition [3]: inactive
4 | inactive | – | inactive | inactive | 0.55 | – | O=C(CI)NCCCNc1ncnc2c1ncn2[C@@H]1O[C@H](COP(=O)(O)OP(=O)(O)O)[C@@H](O)[C@H]1O | –
5 | inactive | 9 | inactive | inactive | 0.65 | 19 | O=C(CI)NCCCCCCNc1ncnc2c1ncn2[C@@H]1O[C@H](COP(=O)(O)OP(=O)(O)O)[C@@H](O)[C@H]1O | –
6 | inactive | 8 | inactive | inactive | 0.6 | 7 | O=C(CI)NCCCCCNc1ncnc2c1ncn2[C@@H]1O[C@H](COP(=O)(O)OP(=O)(O)O)[C@@H](O)[C@H]1O | –
7 | inactive | – | inactive | inactive | 0.53 | – | O=C(CI)NCCNc1ncnc2c1ncn2[C@@H]1O[C@H](COP(=O)(O)OP(=O)(O)O)[C@@H](O)[C@H]1O | –
8 | inactive | – | inactive | inactive | 0.58 | – | O=C(CI)NCCCCNc1ncnc2c1ncn2[C@@H]1O[C@H](COP(=O)(O)OP(=O)(O)O)[C@@H](O)[C@H]1O | –
9 | inactive | 12 | inactive | inactive | 0.68 | 25 | O=C(CI)NCCCCCCCNc1ncnc2c1ncn2[C@@H]1O[C@H](COP(=O)(O)OP(=O)(O)O)[C@@H](O)[C@H]1O | –
10 | 80% | 13 | inactive | – | 0.71 | 54 | O=C(CI)NCCCCCCCCNc1ncnc2c1ncn2[C@@H]1O[C@H](COP(=O)(O)OP(=O)(O)O)[C@@H](O)[C@H]1O | inhibition [8]: inactive; inhibition [9]: Active; inhibition [10]: inactive; Drug metabolism [11]: metabolite_notdetected; Kd [12]: 36 mM; Activity [13]: 21%; T1/2 [14]: 23 min; inhibition [15]: Active; Drug metabolism [16]: metabolite_notdetected; inhibition [17]: inactive; Drug metabolism [18]: metabolite_notdetected
